Statin myotox sup: suppressors of statin myotoxicity in C2C12 myotubes, primary screen, cell-based, single point, plate reader | rescue of ATP level, % at 7.49 µM | C2C12 myotubes + simvastatin, ATP luminescence, 48 h; scaled: DMSO 0, geranylgeraniol control 100 | 330,000 compounds, 0.78% hits;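 active means mean ATP rescue above about 67%, or every replicate alone reaching that limit, limit read from the data, passing the limit was not always enough; inconclusive means no clear call, values can overlap the other calls; inactive means mean under the limit and some replicate under it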;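 further: myotubes were challenged with 10 µM simvastatin during compound exposure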
Cneo AK release: Cryptococcus neoformans cell lysis inducers, primary screen, AK release luminescence, single concentration | C. neoformans lysis, adenylate kinase release luminescence, 4 h; normalised: neutral wells 0, clomiphene wells 100 | lysis activity, % at 15 µM | 360,000 compounds, 0.2% hits;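 active means mean lysis activity across replicates of at least 80%, whatever share of replicates individually reach that level; inactive means mean lysis activity below 80%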
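Assay system: Cryptococcus neoformans yeast cells / Dosing: single-point compound dose / Timing: 4 h at 37 °C static, read 1 h later / Measured by: luminescence of released adenylate kinase using an AK detection reagent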
DENV2 CPE rescue: inhibitors of DENV2 cytopathic effect, primary screen, cell-based, plate reader, single concentration. AID 651640, 2012. CPE inhibition, % at 9.99 µM. DENV2-infected cells, cytopathic effect rescue. 350,000 compounds, 1.7% hits; in the data active means CPE inhibition above about 20%, passing the limit was not always enough; inconclusive means no clear call, values can overlap the other calls; tested in BHK-21 cells
Xi reactivation: activators of inactive X chromosome reactivation, primary screen, imaging, XiGFP fibroblasts, GFP high-content imaging, set 2. 360,000 compounds, 0.055% hits. AID 743238, 2013. activation, % at 7.58 µM. XiGFP mouse fibroblasts, % GFP-positive cells imaging, 3 d; cells co-treated with 5-aza-dC sensitizer; scaled so ellipticine positive control = 100%;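 active means mean normalized replicate activation at least 10% and every replicate at or above 10%; inconclusive means only one of the two criteria met; inactive means mean below 10% and not all replicates reach 10%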
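Assay system – SV40-immortalized XiGFP fibroblast cells, line 68-5-11 · Buffer or medium – DMEM supplemented with 5-aza-dC as sensitizing agent · Dosing – one concentration, pinned · Benchmarks – positive control ellipticine, 6 µM final · Times – 3 days compound exposure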
Of the large screens only hits and unclear results are named; the others gave an inactive call; ! = not active in a repeat. Sampled rows, rich in hits. Any-hit rate of the full collection: about 2.1%.

COc1ccc(CN2C[C@H](C)[C@@H](OC)CN(C)C(=O)c3cc(NC(=O)c4nc5ccccc5s4)ccc3OC[C@@H]2C)cc1	DENV2 CPE rescue 31.0
COc1ccc(NC(=O)N(C)C[C@H]2OCCCC[C@H](C)Oc3ccc(NS(=O)(=O)c4cn(C)cn4)cc3C(=O)N([C@H](C)CO)C[C@@H]2C)cc1	DENV2 CPE rescue 25.2!
COc1cccc(C2NC(=S)NC(C)=C2C(C)=O)c1 (stereo unspecified)	DENV2 CPE rescue 57 (no result: Statin myotox sup, Cneo AK release)
Cc1csc(NC(=O)CSc2nc3[nH]c(=O)cc(O)c3s2)n1	Statin myotox sup 174.7
OC[C@H]1[C@@H](c2ccc(-c3ccccc3)cc2)[C@H]2CN(CCC(F)(F)F)CCCCN21	none (no result: Statin myotox sup, DENV2 CPE rescue)
CC(C)CCNC(=O)C1CC(c2ccccc2C(F)(F)F)=NO1 (stereo unspecified)	DENV2 CPE rescue 35.3
Cc1noc(C)c1S(=O)(=O)N(C)C[C@H]1OCCCC[C@H](C)Oc2ccc(NC(=O)NC(C)C)cc2C(=O)N([C@H](C)CO)C[C@@H]1C	DENV2 CPE rescue 102.5 (no result: Statin myotox sup)
C[C@@H]1CCCCO[C@@H](CN(C)Cc2ccccc2)[C@H](C)CN([C@H](C)CO)C(=O)c2cc(NC(=O)Nc3ccc(F)cc3)ccc2O1	DENV2 CPE rescue 41.0 (no result: Statin myotox sup)
CC(=O)N1[C@@H](CO)[C@@H](c2ccccc2)C12CN(C(=O)Cc1ccccc1)C2	none (no result: Statin myotox sup, Cneo AK release)
C[C@H]1CN([C@@H](C)CO)C(=O)c2cccc(NC(=O)NC3CCCCC3)c2O[C@@H]1CN(C)S(=O)(=O)c1ccccc1	none
CN(C)C(=O)C[C@@H]1CC[C@H](NC(=O)C2CC2)[C@H](CO)O1	none
COc1ccc2ccccc2c1-c1sc(Nc2ccccc2)n[n+]1-c1ccc(F)cc1	DENV2 CPE rescue 51.5
CCOC(=O)C1CCN(S(=O)(=O)c2cc(Br)cc3c2N(C(C)=O)C(C)C3)CC1 (stereo unspecified)	Statin myotox sup 88 (no result: DENV2 CPE rescue, Xi reactivation)
C[C@@H]1CCCCO[C@H](CN(C)C(=O)NC2CCCCC2)[C@@H](C)CN([C@@H](C)CO)C(=O)c2cc(NS(=O)(=O)c3cn(C)cn3)ccc2O1	DENV2 CPE rescue inconclusive
O=C(C[C@H]1CC[C@@H]2[C@H](COC[C@@H](O)CN2C(=O)c2cccnc2)O1)NCc1ccc(-c2ccccc2)cc1	DENV2 CPE rescue 23
Nc1nonc1-n1nnc(C(=O)N/N=C/c2cccc(Cl)c2)c1-c1cccs1	Statin myotox sup 72.4
C[C@H](CO)N1C[C@H](C)[C@@H](CN(C)C(=O)NC2CCCCC2)Oc2ccc(NS(C)(=O)=O)cc2C1=O	DENV2 CPE rescue 29!
C[C@@H]1CCCCO[C@H](CN(C)C(=O)Nc2ccc(C(F)(F)F)cc2)[C@H](C)CN([C@@H](C)CO)C(=O)c2cc(NC(=O)c3ccncc3)ccc2O1	DENV2 CPE rescue 22 (no result: Statin myotox sup)
O=C(NC1CCC1)[C@@H]1[C@@H](CO)[C@@H]2Cn3c(cccc3=O)[C@H]1N2CC1CCCC1	DENV2 CPE rescue inconclusive (no result: Statin myotox sup, Cneo AK release)
CCN(Cc1ccccc1)S(=O)(=O)c1ccc(OC)c2ncccc12	none (no result: Statin myotox sup)
C=CCOc1ccc(CNCc2cccnc2)cc1OCC	DENV2 CPE rescue 22
C[C@H]1CN([C@@H](C)CO)C(=O)Cc2cc(NC(=O)Cn3cnnn3)ccc2O[C@@H]1CN(C)C(=O)Nc1ccc2c(c1)OCO2	none
CC1Cc2nc(SCC(=O)N3CCCC3)n(C)c(=O)c2S1 (stereo unspecified)	none
C[C@@H]1CCCCO[C@H](CN(C)Cc2ccc(C(F)(F)F)cc2)[C@@H](C)CN([C@H](C)CO)C(=O)c2cc(NC(=O)Cc3ccccc3)ccc2O1	none
O=C(C[C@H]1CC[C@H]2[C@@H](COC[C@@H](O)CN2C(=O)c2ccc(F)cc2)O1)N1CCCCC1	none
O=C(CN1CCOCC1)N[C@@H]1CC[C@H](CCNC(=O)C2CCCC2)O[C@@H]1CO	none
O=C(Nc1ccc(F)cc1)N1CCCCN2[C@@H](CO)[C@H](c3ccc(-c4ccncc4)cc3)[C@@H]2C1	DENV2 CPE rescue 30 (no result: Statin myotox sup)
CC(C)(C)c1[nH]nc2c1C(c1ccncc1)C(C#N)=C(N)O2 (stereo unspecified)	none (no result: Statin myotox sup, DENV2 CPE rescue, Xi reactivation)
Cc1ccc(S(=O)(=O)N(C)C[C@@H]2OCCCC[C@H](C)Oc3ccc(NS(=O)(=O)c4cccs4)cc3C(=O)N([C@H](C)CO)C[C@H]2C)cc1	none (no result: Statin myotox sup)
C[C@@H]1CN([C@H](C)CO)C(=O)c2cc(NC(=O)c3ccccc3)ccc2O[C@@H](C)CCCCO[C@H]1CN(C)Cc1ccc(Cl)c(Cl)c1	none (no result: Statin myotox sup, Cneo AK release, DENV2 CPE rescue)
O=C(NCc1ccccc1)c1ccc(C(=O)NCc2ccccc2)cc1	none (no result: Statin myotox sup, Cneo AK release)
O=C(C[C@H]1C=C[C@H](NC(=O)NC2CCCCC2)[C@H](CO)O1)NCc1ccc(F)cc1	DENV2 CPE rescue 27.9
CC(C)C[C@H]1CN=C(Nc2ccccc2)N1CCCCc1ccccc1	Statin myotox sup 104.6
O=C(CCc1nc(-c2ccccc2)no1)Nc1cccnc1	none
CCNc1nc(NCC)nc(Nn2cnnc2)n1	Statin myotox sup 98.8 (no result: Xi reactivation)
CS(=O)(=O)N1C[C@H](O)COC[C@@H]2O[C@H](CC(=O)NCc3ccc(-c4ccccc4)cc3)CC[C@H]21	none
CCCC(=O)Nc1ccc2c(c1)c1ccccc1n2CC	none (no result: Statin myotox sup, Cneo AK release)
CCc1ccc(CNCc2cccnc2)cc1	Statin myotox sup 114 (no result: DENV2 CPE rescue, Xi reactivation)
O=C1CCC(C(=O)OCC(=O)Nc2ccc(SC(F)F)cc2)=NN1	DENV2 CPE rescue 29
C[C@H]1CN([C@@H](C)CO)C(=O)Cc2cc(NC(=O)C3CC3)ccc2O[C@H]1CN(C)Cc1ccccc1	none
COc1ccc(NC(=O)N(C)C[C@H]2OCCCC[C@@H](C)Oc3ccc(NC(=O)Nc4ccc5c(c4)OCO5)cc3C(=O)N([C@@H](C)CO)C[C@H]2C)cc1	DENV2 CPE rescue 69.7
CCOC(=O)[C@]12CCC=C1N(CCC1=CCCCC1)C(=O)[C@H](CC(=O)NCCCCc1ccccc1)C2	DENV2 CPE rescue 85.1 (no result: Statin myotox sup, Cneo AK release)
CC(C)CC#Cc1cnc2c(c1)C(=O)N([C@@H](C)CO)C[C@H](C)[C@H](CN(C)C(=O)c1ccc3c(c1)OCO3)O2	Cneo AK release 85
CCC(=O)N1C[C@@H]2[C@H](c3ccccc31)[C@@H](CO)N2C(=O)Nc1ccccc1F	none
Nc1nsc2ccccc12	Statin myotox sup 120 (no result: Xi reactivation)
CSCCC(NC(=O)c1ccco1)C(=O)NC1CCCCCC1 (stereo unspecified)	DENV2 CPE rescue inconclusive (no result: Cneo AK release)
COc1ccc(CN(C)C[C@@H]2OCCCC[C@@H](C)Oc3ccc(NS(=O)(=O)c4ccc(Cl)cc4)cc3C(=O)N([C@@H](C)CO)C[C@H]2C)cc1	DENV2 CPE rescue 34 (no result: Statin myotox sup)
COC(=O)C1=C(C)N(Cc2ccccc2)C(=NCCCCO)N[C@H]1c1cccc(C(F)(F)F)c1	none
OC[C@@H]1CC[C@@H]2O[C@H](CCc3ccc(-c4ccccc4)cc3)[C@@H](n3cc(C4CC4)nn3)C[C@@H]2O1	DENV2 CPE rescue 20.0 (no result: Statin myotox sup, Cneo AK release, Xi reactivation)
